Source: ChEMBL document CHEMBL1149546, “(2R,3S)-(+)- and (2S,3R)-(-)-Halofuginone lactate: synthesis, absolute configuration, and activity against Cryptosporidium parvum” (Bioorg Med Chem Lett, 2007)
Activity calls are given as the source filed them. The rule behind the calls is not given here.

How the values were obtained:
Cryptosporidium parvum [1] = assay: Antiprotozoal activity against Cryptosporidium parvum; assay type: functional, organism-based
Summary of the method: (§1)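 C. parvum development measured in host-cell culture across three independent compound dilution series, with monensin as positive control. The read-out was parasite foci area, with control and test cultures normalized to 100,000 µm² of foci area.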

Cryptosporidium parvum [2] = assay: Antiprotozoal activity against Cryptosporidium parvum at 0.8 nM; assay type: functional, organism-based; summary of the method: as §1
Mus musculus [3] = assay: Toxicity in Crl:NMRI mouse at 10 mg/kg, po; assay type: organism-based; parameters: dose 10 mg/kg, route oral; conditions: in vivo
Summary of the method: (§2)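 Single oral doses of lactate salts (5, 10 and/or 20 mg/kg bodyweight) were given to 4-week-old female Crl:NMRI mice, n = 3 per group. Moribund mice were euthanized.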

Mus musculus [4] = assay: Toxicity in Crl:NMRI mouse at 5 mg/kg, po; assay type: organism-based; parameters: dose 5 mg/kg, route oral; conditions: in vivo; summary of the method: as §2
Mus musculus [5] = assay: Toxicity in Crl:NMRI mouse at 20 mg/kg, po; assay type: organism-based; parameters: dose 20 mg/kg, route oral; conditions: in vivo; summary of the method: as §2
Cryptosporidium parvum [6] = assay: Antiprotozoal activity against Cryptosporidium parvum up to 6 nM; assay type: functional; summary of the method: as §1

`O=C(CC1NCCCC1O)Cn1cnc2cc(Br)c(Cl)cc2c1=O` (racemic; form 2) was tested, and the Activity (Cryptosporidium parvum [1]) was “Active” and the Activity (Cryptosporidium parvum [2]) was “inactive”.

`CC(O)C(=O)O.O=C(C[C@H]1NCCC[C@@H]1O)Cn1cnc2cc(Br)c(Cl)cc2c1=O` was tested, and the Activity (Cryptosporidium parvum [1]) was “Active”, the Activity (Mus musculus [3]) was “Toxic” and the Activity (Cryptosporidium parvum [2]) was “inactive”. For the same molecule, the Activity (Mus musculus [4]) was “Toxic”.

`CC(O)C(=O)O.O=C(C[C@@H]1NCCC[C@H]1O)Cn1cnc2cc(Br)c(Cl)cc2c1=O` was tested, and the Activity (Mus musculus [5]) was “Not Active”.

For `CC(O)C(=O)O.O=C(CC1NCCCC1O)Cn1cnc2cc(Br)c(Cl)cc2c1=O` (racemic; form 1) [HALOFUGINONE LACTATE], the Activity (Cryptosporidium parvum [6]) was 80%.

`Br.O=C(CC1NCCCC1O)Cn1cnc2cc(Br)c(Cl)cc2c1=O` (racemic; form 2) [HALOFUGINONE HYDROBROMIDE] showed an Activity (Cryptosporidium parvum [6]) of 80%.

For `O=C(CC1NCCCC1O)Cn1cnc2cc(Br)c(Cl)cc2c1=O` (racemic; form 1), the Activity (Cryptosporidium parvum [1]) was “Active” and the Activity (Cryptosporidium parvum [2]) was “inactive”.
